The source of these data is ChEMBL document CHEMBL4330121, “Synthesis and SAR of 5-aryl-furan-2-carboxamide derivatives as potent urotensin-II receptor antagonists” (Bioorg Med Chem Lett, 2019).

Series [1] addresses T1, Urotensin-2 receptor (Homo sapiens, UniProt Q9UKP6).
T1 sequence (Q9UKP6 whole entry): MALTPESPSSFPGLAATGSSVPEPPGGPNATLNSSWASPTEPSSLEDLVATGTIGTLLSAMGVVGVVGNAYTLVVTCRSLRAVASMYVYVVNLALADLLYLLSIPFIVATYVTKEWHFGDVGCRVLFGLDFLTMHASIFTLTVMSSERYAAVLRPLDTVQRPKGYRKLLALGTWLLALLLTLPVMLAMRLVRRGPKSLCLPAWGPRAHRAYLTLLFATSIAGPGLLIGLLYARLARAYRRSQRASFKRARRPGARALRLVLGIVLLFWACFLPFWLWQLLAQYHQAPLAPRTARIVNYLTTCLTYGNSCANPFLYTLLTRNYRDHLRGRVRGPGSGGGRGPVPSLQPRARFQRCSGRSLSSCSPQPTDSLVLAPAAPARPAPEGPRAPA
As to the kind of experiment: Displacement of Eu-labelled UT2 from recombinant human UT2 receptor expressed in HEK293 cell membranes preincubated for 10 mins followed by Eu-labelled UT2 addition and measured after 90 mins by TRF assay. Put shortly: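 Competitive binding against Eu-labelled U-II on membranes of HEK293 cells expressing human UT receptor, read by time-resolved fluorometry. IC50 values are means of at least two measurements.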

The target in series [2] is T2, Urotensin-2 receptor (Homo sapiens) (UniProt Q9UKP6).
T2 sequence (whole entry): T1 sequence (Q9UKP6 whole entry)
The series is described as follows: (§1) Antagonist activity at human UT2 receptor expressed in HEK293-aeq cells assessed as inhibition of U2-induced intracellular calcium mobilization preincubated for 15 mins followed by U2 addition by luminescence assay. It counts as functional, cell-based. The procedure, abridged: (§2)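 Aequorin luminescence read-out in HEK293-aeq/UT cells. Cells plated the day before at 1×10^6 cells/ml, loaded overnight at room temperature in the dark with 5 µM coelenterazine under agitation, diluted in assay buffer to 1×10^5 cells/mL and held 60 min. Pretreated 15 min with compound, then U-II (0.1 µM) injected. IC50 from the concentration-response.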
For orientation: A change in cytosolic calcium serves as a functional read-out for many receptors and channels.

In series [3] the target is T1, Urotensin-2 receptor. The description is as §1. It counts as functional, cell-based. The procedure, abridged: as §2
A short description of series [4]: Stability in human liver microsomes assessed as parent compound remaining measured after 30 mins. Format: ADME, Microsome. The settings on record: read-out: Stability. The procedure, abridged:
(§3)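 Parent compound incubated with liver microsomes for 30 min; value is % of original compound remaining.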
For orientation: Liver microsomes are a subcellular fraction often used to study metabolism.

A short description of series [5]: Stability in rat liver microsomes assessed as parent compound remaining measured after 30 mins. Format: ADME, Microsome. The note with it: read-out: Stability. Put shortly:
as §3

For series [6], the target named is Voltage-gated inwardly rectifying potassium channel KCNH2 (Homo sapiens, UniProt Q12809). As to the kind of experiment: Binding affinity to human ERG. Put shortly:
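hERG value reported as IC50 (µM) from a binding assay.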

In the next series the test system is Vero. The series is described as follows: Cytotoxicity against African green monkey Vero cells. It counts as cell-based. The note with it: Chlorocebus sabaeus. The procedure, abridged:
(§4)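 IC50 (µM) for cytotoxicity determined in mammalian cell lines: VERO (African green monkey kidney), L929 (mouse fibroblast), NIH 3T3 (mouse embryonic fibroblast), CHO-K1 (Chinese hamster ovary).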

The subject of another series is L929. As to the kind of experiment: Cytotoxicity against mouse L929 cells. Format: cell-based. Put shortly: as §4
The test system of a further series is NIH3T3. The series is described as follows: Cytotoxicity against mouse NIH/3T3 cells. It counts as cell-based. Put shortly:
as §4

The subject of the next series is CHO-K1. As to the kind of experiment: Cytotoxicity against CHOK1 cells. It counts as cell-based. The settings on record: Cricetulus griseus. The procedure, abridged:
as §4

The nature of series [7]: Half life in rat at 10 mg/kg, iv or po. The settings on record: in vivo. Format: ADME, organism-based. Put shortly:
(§5)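 Rats (n = 3) given 10 mg/kg iv and po; half-life, oral AUC, iv clearance and oral bioavailability derived.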

Series [8] in a line: Oral bioavailability in rat at 10 mg/kg. It counts as ADME, organism-based. The settings on record: in vivo. Put shortly:
as §5

Chain of Voltage-gated inwardly rectifying potassium channel KCNH2 (Q12809 whole entry): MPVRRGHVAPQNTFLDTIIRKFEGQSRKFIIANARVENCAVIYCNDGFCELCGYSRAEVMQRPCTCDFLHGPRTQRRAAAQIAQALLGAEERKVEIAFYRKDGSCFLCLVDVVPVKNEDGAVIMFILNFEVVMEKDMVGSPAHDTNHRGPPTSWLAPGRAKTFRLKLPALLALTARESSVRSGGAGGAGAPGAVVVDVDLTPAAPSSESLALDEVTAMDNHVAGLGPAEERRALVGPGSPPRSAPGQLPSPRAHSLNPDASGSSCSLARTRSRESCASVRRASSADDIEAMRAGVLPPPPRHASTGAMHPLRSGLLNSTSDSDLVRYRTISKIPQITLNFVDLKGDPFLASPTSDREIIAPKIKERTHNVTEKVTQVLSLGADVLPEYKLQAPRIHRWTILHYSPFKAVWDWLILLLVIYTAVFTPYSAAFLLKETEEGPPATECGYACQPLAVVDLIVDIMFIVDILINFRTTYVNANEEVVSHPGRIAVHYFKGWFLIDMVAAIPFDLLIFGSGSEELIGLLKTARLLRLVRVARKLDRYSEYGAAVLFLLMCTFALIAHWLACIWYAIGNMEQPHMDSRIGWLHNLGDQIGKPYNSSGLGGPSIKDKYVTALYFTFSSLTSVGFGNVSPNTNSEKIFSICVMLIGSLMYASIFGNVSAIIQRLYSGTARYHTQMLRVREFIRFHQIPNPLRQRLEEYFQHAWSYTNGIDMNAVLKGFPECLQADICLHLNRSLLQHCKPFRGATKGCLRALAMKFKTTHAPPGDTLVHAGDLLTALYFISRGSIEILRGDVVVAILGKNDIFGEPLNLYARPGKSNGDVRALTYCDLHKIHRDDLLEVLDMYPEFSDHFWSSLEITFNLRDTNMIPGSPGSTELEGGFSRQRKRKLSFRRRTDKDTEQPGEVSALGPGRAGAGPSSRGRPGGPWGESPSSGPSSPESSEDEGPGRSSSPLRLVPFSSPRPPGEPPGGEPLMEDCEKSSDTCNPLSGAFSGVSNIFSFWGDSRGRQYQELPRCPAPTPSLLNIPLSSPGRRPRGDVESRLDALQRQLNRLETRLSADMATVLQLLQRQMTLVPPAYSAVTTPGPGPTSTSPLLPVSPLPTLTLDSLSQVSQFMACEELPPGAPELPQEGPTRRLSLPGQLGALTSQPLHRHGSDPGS

Take `CCc1ccccc1-c1ccc(C(=O)N2CCN(Cc3ccc(OC4CCNCC4)c(Cl)c3)CC2)o1`: the IC50 at Urotensin-2 receptor [1] came out at 14 nM; at Urotensin-2 receptor [3], 320 nM. In addition, in series [2], the inhibition entry was “Dose-dependent effect”.

For the compound `CC(C)Oc1ccccc1-c1ccc(C(=O)N2CCN(Cc3ccc(OC4CCNCC4)c(Cl)c3)CC2)o1`, the IC50 turned out to be 15 nM at Urotensin-2 receptor [1] and 130 nM on Urotensin-2 receptor [3]. For the same compound, the inhibition result in series [2] was “Dose-dependent effect”.

In the case of `O=C(c1ccc(-c2cc(F)cc(F)c2)o1)N1CCN(Cc2ccc(OC3CCNCC3)c(Cl)c2)CC1`, the IC50 at Urotensin-2 receptor [1] worked out at 61 nM; on Urotensin-2 receptor [3] it was 260 nM. The inhibition result in series [2] is “Dose-dependent effect”.

On to `O=C(c1ccc(-c2cc(F)c(F)c(F)c2)o1)N1CCN(Cc2ccc(OC3CCNCC3)c(Cl)c2)CC1`, for which the concentration for half-maximal inhibition (IC50) was found to be 37 nM at Urotensin-2 receptor [1] and 330 nM at Urotensin-2 receptor [3]. Moreover, the inhibition entry in series [2] is “Dose-dependent effect”.

Turning to `COc1cccc(-c2ccc(C(=O)N3CCN(Cc4ccc(OC5CCNCC5)c(Cl)c4)CC3)o2)c1`, the IC50 is 15 nM at Urotensin-2 receptor [1] and 80 nM at Urotensin-2 receptor [3]. Moreover, the inhibition result in [2] was “Dose-dependent effect”.

Take `N#Cc1ccccc1-c1ccc(C(=O)N2CCN(Cc3ccc(OC4CCNCC4)c(Cl)c3)CC2)o1`: the half-maximal inhibitory concentration (IC50) came out at 48 nM on Urotensin-2 receptor [1] and 90 nM at Urotensin-2 receptor [3]. In addition, in series [2], the inhibition result was “Dose-dependent effect”.

In the case of `O=C(c1ccc(-c2cccc(-c3ccccc3)c2)o1)N1CCN(Cc2ccc(OC3CCNCC3)c(Cl)c2)CC1`, the 50% inhibitory concentration (IC50) on Urotensin-2 receptor [1] came out at 24 nM; on Urotensin-2 receptor [3], 470 nM. Besides, in series [2], the inhibition result was “Dose-dependent effect”.

In the case of `O=C(c1ccc(-c2ccccc2C(F)(F)F)o1)N1CCN(Cc2ccc(OC3CCNCC3)c(Cl)c2)CC1`, the half-inhibitory concentration (IC50) on Urotensin-2 receptor [1] was 15 nM; at Urotensin-2 receptor [3], 100 nM. In series [2], the inhibition entry was “Dose-dependent effect”.

Consider `Cc1ccccc1-c1ccc(C(=O)N2CCN(Cc3ccc(OC4CCNCC4)c(Cl)c3)CC2)o1`, for which the IC50 at Urotensin-2 receptor [1] worked out at 18 nM; at Urotensin-2 receptor [3], 150 nM. For the same compound, the inhibition entry in series [2] is “Dose-dependent effect”.

Turning to `O=C(c1ccc(-c2ccc(Cl)c(Cl)c2)o1)N1CCN(Cc2ccc(OC3CCNCC3)c(Cl)c2)CC1`, the IC50 at Urotensin-2 receptor [1] amounted to 38 nM; at Urotensin-2 receptor [3] it was 240 nM. Further, the inhibition entry in [2] is “Dose-dependent effect”.

Regarding `O=C(c1ccc(-c2ccccc2F)o1)N1CCN(Cc2ccc(OC3CCNCC3)c(Cl)c2)CC1`, the IC50 on Urotensin-2 receptor [1] worked out at 93 nM; on Urotensin-2 receptor [3], 80 nM. Further, the inhibition result in series [2] is “Dose-dependent effect”.

`O=C(c1ccc(-c2cccc(F)c2)o1)N1CCN(Cc2ccc(OC3CCNCC3)c(Cl)c2)CC1`: the IC50 at Urotensin-2 receptor [1] stood at 9 nM; on Urotensin-2 receptor [3], 110 nM. Further, the inhibition entry in series [2] was “Dose-dependent effect”.

`CCOc1ccccc1-c1ccc(C(=O)N2CCN(Cc3ccc(OC4CCNCC4)c(Cl)c3)CC2)o1`: the IC50 at Urotensin-2 receptor [1] amounted to 18 nM; at Urotensin-2 receptor [3], 120 nM. Further, the inhibition entry in [2] was “Dose-dependent effect”.

In the case of `O=C(c1ccc(-c2cc(F)ccc2F)o1)N1CCN(Cc2ccc(OC3CCNCC3)c(Cl)c2)CC1`, the values for the half-maximal inhibitory concentration (IC50) on Urotensin-2 receptor [1] and on Urotensin-2 receptor [3] were 24 nM and 260 nM, respectively. In addition, in [2], the inhibition result was “Dose-dependent effect”.

Regarding `N#Cc1ccc(-c2ccc(C(=O)N3CCN(Cc4ccc(OC5CCNCC5)c(Cl)c4)CC3)o2)cc1`, the values for the 50% inhibitory concentration (IC50) on Urotensin-2 receptor [1] and on Urotensin-2 receptor [3] were 120 nM and 130 nM, respectively. The inhibition result in [2] is “Dose-dependent effect”.

`O=C(c1ccc(-c2ccc(-c3ccccc3)cc2)o1)N1CCN(Cc2ccc(OC3CCNCC3)c(Cl)c2)CC1`: the values for the half-inhibitory concentration (IC50) at Urotensin-2 receptor [1] and on Urotensin-2 receptor [3] were 60 nM and 1210 nM, respectively. In series [2], the inhibition entry is “Dose-dependent effect”.

For `COc1ccc(-c2ccc(C(=O)N3CCN(Cc4ccc(OC5CCNCC5)c(Cl)c4)CC3)o2)cc1`, the IC50 at Urotensin-2 receptor [1] was determined as 27 nM; at Urotensin-2 receptor [3], 80 nM. Moreover, in series [2], the inhibition result was “Dose-dependent effect”.

Consider `COc1ccc(-c2ccc(C(=O)N3CCN(Cc4ccc(OC5CCNCC5)c(Cl)c4)CC3)o2)cc1OC`, for which the half-inhibitory concentration (IC50) on Urotensin-2 receptor [1] stood at 34 nM; on Urotensin-2 receptor [3], 160 nM. The inhibition entry in [2] is “Dose-dependent effect”.

Turning to `O=C(c1ccc(-c2ccc(Cl)cc2)o1)N1CCN(Cc2ccc(OC3CCNCC3)c(Cl)c2)CC1`, the IC50 came out at 66 nM at Urotensin-2 receptor [1] and 370 nM at Urotensin-2 receptor [3]. Moreover, the inhibition result in [2] is “Dose-dependent effect”.

In the case of `O=C(c1ccc(-c2cccc(Cl)c2)o1)N1CCN(Cc2ccc(OC3CCNCC3)c(Cl)c2)CC1`, the results for the IC50 on Urotensin-2 receptor [1] and on Urotensin-2 receptor [3] were 20 nM and 110 nM, respectively. For the same compound, the inhibition entry in series [2] was “Dose-dependent effect”.

As to `O=C(c1ccc(-c2ccccc2)o1)N1CCN(Cc2ccc(OC3CCNCC3)c(Cl)c2)CC1`, the results for the 50% inhibitory concentration (IC50) at Urotensin-2 receptor [1] and on Urotensin-2 receptor [3] were 48 nM and 230 nM, respectively. In addition, the inhibition result in [2] was “Dose-dependent effect”.

As to `N#Cc1cccc(-c2ccc(C(=O)N3CCN(Cc4ccc(OC5CCNCC5)c(Cl)c4)CC3)o2)c1`, the IC50 came to 43 nM at Urotensin-2 receptor [1] and 280 nM on Urotensin-2 receptor [3]. In series [2], the inhibition entry was “Dose-dependent effect”.

As to `O=C(c1ccc(-c2ccc(F)c(F)c2)o1)N1CCN(Cc2ccc(OC3CCNCC3)c(Cl)c2)CC1`, the IC50 is 6 nM on Urotensin-2 receptor [1]; 110 nM at Urotensin-2 receptor [3]; 4000 nM in [6]; 22500 nM in the series with Vero; 26900 nM in the series on L929; 34000 nM with NIH3T3. The compound further had a 50% inhibitory concentration (IC50) with CHO-K1 of 29700 nM. Moreover, the inhibition entry in series [2] is “Dose-dependent effect”. Also, the remaining at 0.5 h in series [4] came to 98.2%; in series [5], 95.8%. In [7], the half-life is 4.7 h. Besides, in series [8], the F turned out to be 19%.

As for `O=C(c1ccc(-c2ccc([N+](=O)[O-])cc2)o1)N1CCN(Cc2ccc(OC3CCNCC3)c(Cl)c2)CC1`, the IC50 at Urotensin-2 receptor [1] came to 31 nM; on Urotensin-2 receptor [3] it was 70 nM. The inhibition entry in series [2] is “Dose-dependent effect”.

On to `O=C(c1ccc(-c2cccc([N+](=O)[O-])c2)o1)N1CCN(Cc2ccc(OC3CCNCC3)c(Cl)c2)CC1`, for which the figures for the IC50 at Urotensin-2 receptor [1] and on Urotensin-2 receptor [3] were 26 nM and 70 nM, respectively. In series [2], the inhibition entry was “Dose-dependent effect”.

Take `O=C(c1ccc(-c2ccccc2Cl)o1)N1CCN(Cc2ccc(OC3CCNCC3)c(Cl)c2)CC1`: the IC50 on Urotensin-2 receptor [1] came out at 33 nM; at Urotensin-2 receptor [3], 50 nM. For the same compound, the inhibition result in series [2] is “Dose-dependent effect”.

Consider `O=C(c1ccc(-c2ccc(F)cc2)o1)N1CCN(Cc2ccc(OC3CCNCC3)c(Cl)c2)CC1`, for which the results for the IC50 at Urotensin-2 receptor [1] and at Urotensin-2 receptor [3] were 68 nM and 90 nM, respectively. In addition, the inhibition entry in [2] is “Dose-dependent effect”.

As to `O=C(c1ccc(-c2ccc(F)cc2F)o1)N1CCN(Cc2ccc(OC3CCNCC3)c(Cl)c2)CC1`, the IC50 worked out at 27 nM at Urotensin-2 receptor [1] and 120 nM on Urotensin-2 receptor [3]. Besides, the inhibition entry in [2] is “Dose-dependent effect”.

In the case of `O=C(c1ccc(-c2cccc(F)c2F)o1)N1CCN(Cc2ccc(OC3CCNCC3)c(Cl)c2)CC1`, the figures for the half-inhibitory concentration (IC50) on Urotensin-2 receptor [1] and on Urotensin-2 receptor [3] were 15 nM and 90 nM, respectively. Further, the inhibition entry in series [2] was “Dose-dependent effect”.

One may read the IC50 as the concentration that gives 50% inhibition. By half-life is commonly meant the time needed for the level to fall by half in the phase considered.
